Sampled rows, rich in hits. Any-hit rate of the full collection: about 1.8%.
Tn7 DDE FP: inhibitors of Tn7 peptide binding to human fibrin DD(E); FP displacement of FITC-Tn7 peptide from fibrin DD(E); 0% = median of compound wells per plate; AID 720508; 0.13% of 370,000 active; inhibition, % at 8.3 µM;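 active means inhibition above the mean of compounds falling within the control limits plus 3 SD of them, cut at about 14% in these data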
Target sequence (P02675 whole entry, looked up): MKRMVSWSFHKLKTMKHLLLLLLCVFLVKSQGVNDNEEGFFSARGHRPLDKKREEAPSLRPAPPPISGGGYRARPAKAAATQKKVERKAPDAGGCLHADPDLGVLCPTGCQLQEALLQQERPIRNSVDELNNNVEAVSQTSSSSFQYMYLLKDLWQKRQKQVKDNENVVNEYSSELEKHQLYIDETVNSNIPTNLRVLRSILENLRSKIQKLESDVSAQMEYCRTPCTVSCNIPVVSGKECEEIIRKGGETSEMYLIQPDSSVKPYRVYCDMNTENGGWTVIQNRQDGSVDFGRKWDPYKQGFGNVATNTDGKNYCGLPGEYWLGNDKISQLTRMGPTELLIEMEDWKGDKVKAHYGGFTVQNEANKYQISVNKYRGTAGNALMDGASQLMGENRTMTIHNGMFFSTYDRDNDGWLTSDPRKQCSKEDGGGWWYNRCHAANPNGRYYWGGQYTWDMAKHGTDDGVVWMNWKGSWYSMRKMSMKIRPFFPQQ
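Assay system: Fibrin-DD(E) protein isolated from polymerized human fibrin clots; read-out basis: percent inhibition; medium: Tris/NaCl/CaCl2 buffer, pH 7.8; signal: FP measurement; incubation: 10 min plus 3 h, room temperature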
GRK2 aptamer HTS: inhibitors of human GRK2 displacing RNA aptamer; P25098; bead flow cytometry, FAM-aptamer displacement from GRK2; inhibition of aptamer binding, % at 10 µM; 0.59% of 330,000 active; AID 488847;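 active means inhibition of aptamer binding above 40%, roughly 3 SD of noise, on plates passing a quality check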;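 further: median bead fluorescence of bound FAM aptamer so fluorescent compounds give negative values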
CAL PDZ FP-1: human CAL PDZ-peptide interaction inhibition; inhibition, % at 20 µM; purified CAL PDZ, TMR-peptide fluorescence polarization, 1 h; AID 504414; Q9HD26; 0.02% of 330,000 active;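 active means highest replicate inhibition of at least 40%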
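Test system: tagged CAL PDZ domain / Buffer or medium: sodium phosphate/NaCl buffer pH 7.4 with TCEP, IgG, Thesit / Reagent: TMR-labelled reporter peptide T*-PRC34 bound in PDZ groove / Compound dosing: single point, 20 µM / Schedule: 1 h incubation at room temperature before polarization reading / Technique: fluorescence polarization (mP) / Benchmarks: unlabelled peptide, DMSO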
Tn6 DDE FP: disrupts Tn6 cyclic peptide binding to fibrin D-Dimer-E complex; 0.21% of 370,000 active; inhibition, % at 8.3 µM; Fibrin DD(E) TRITC-Tn6 fluorescence polarization displacement; P02675;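 active means inhibition above a per-campaign cutoff: mean of compounds within control limits plus 3 SD, cut at about 15% in these data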
ARNT-TACC3 inh: disrupts binding between human ARNT and TACC3. inhibition, % at 9.99 µM. AlphaScreen His-ARNT PAS-B/GST-TACC3 binding, luminescence; TACC3 fragment carries E629A point mutation. Q9Y6A5. 0.66% of 390,000 active;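 active means mean inhibition of replicates at least 50% and at least half of replicates each reaching 50%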
CAL PDZ FP-2: inhibitors of human CAL PDZ peptide binding; purified CAL PDZ, TMR-peptide fluorescence polarization, 1 h; inhibition, % at 24.9 µM; 0.92% of 300,000 active; AID 602252;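 active means mean inhibition of at least 30% with at least half of replicates also reaching 30%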
Numbers stand for hits; – = inactive; · = no result given.

SMILES	Tn7 DDE FP	GRK2 aptamer HTS	CAL PDZ FP-1	Tn6 DDE FP	ARNT-TACC3 inh	CAL PDZ FP-2
O=C(N/N=C/c1ccccn1)c1ccncc1	–	–	–	–	69	·
O=C(NC1CCCCC1)C(=S)NCCc1ccccc1	–	–	–	–	–	43
COc1ccc(CNC(=O)C[C@H]2C[C@H](C(=O)N3CCOCC3)[C@@]3(CCC4CCCC4)c4[nH]c5cc(CCC(=O)N(C)C)ccc5c4CCN3C2=O)cc1OC	–	–	–	–	–	51
Cc1cc(C)n2c(SCCC(C)C)nnc2n1	15	–	·	–	–	–
O=C(CN1C(=O)NC2(CCOc3ccccc32)C1=O)NCCc1ccccc1 (stereo not given)	–	–	–	–	–	·
C/C(=N\NC(=S)NC1CCCCC1)c1c(F)cccc1F	–	–	–	–	–	44
O=C(C[n+]1ccccc1)N/N=C/c1cc(Br)cc(Br)c1O	·	–	·	·	64.2	–
CCOCCCNc1nc(=S)[nH]c2cc(OC)c(OC)cc12	–	–	–	–	·	–
O=C(OCC(=O)N1CCOCC1)c1ccc[nH]c1=O	–	–	124.8	–	–	–
COc1cccc(CC2(CO)CCCN(Cc3cn[nH]c3C3CCCCC3)C2)c1 (stereo not given)	–	–	–	–	–	·
COC(=O)C1=C(C)N(Cc2ccccc2C(F)(F)F)C(=NCc2ccc(OC)cc2)NC1CCc1ccccc1 (stereo not given)	–	·	·	–	·	·
CCCCOCCCNC(=O)C[C@H]1C[C@@]2(C(=O)OC)C(=C[C@H](C3CCCC3)O[C@@H]2C)N(Cc2cccc3ccccc23)C1=O	–	·	·	–	·	·
O=C(Nc1ccc(CSc2ccccc2)cc1)c1ccco1	–	–	–	–	–	63.3
COc1ccc(OC)c(NC(=O)COC(=O)c2cc3c(s2)CCC3)c1	–	42	–	–	–	–
CC1CCN(C(=O)COC(=O)/C=C/c2ccc(Br)o2)CC1	–	–	–	–	–	–
CC(C)(C)OC(=O)N1CCC(c2c(C(=O)O)cnn2-c2ccc(Cl)cc2)CC1	–	–	·	–	–	·
O=C(c1cc(F)c(F)cc1Cl)N1CCN(c2ncccn2)CC1	–	–	–	–	–	–
COc1ccc(CNc2nc3ccccc3n2CCN2CCCCC2)cc1	–	–	–	–	–	–
CCc1nnc(NC(=O)c2ccc(S(=O)(=O)N(CCOC)CCOC)cc2)o1	–	–	–	–	46	–
CN(C(=O)[C@@H](C1CC1)[C@@H](O)c1ccc(Cl)cc1)c1ccccc1	–	·	·	–	·	·
C/C=C(/C)C(=O)Nc1cccc(C2=NOC3(C2)C[C@@H](C(N)=O)N(C(=O)CC(c2ccccc2)c2ccccc2)C3)c1 (stereo not given in full)	–	–	–	–	–	–
O=C(Nc1ccc(Cl)c(Cl)c1)Oc1ccc(NC(=O)c2ccco2)cc1	18.8	–	–	–	–	–
Clc1ccc(-n2cc(COCc3ccccc3)nn2)cc1	–	–	–	–	–	–
CCO[C@H]1OC(C(N)=O)=C[C@@H](C(C)(C)C)[C@@H]1CCCO	–	–	–	–	–	–
O=C(O)COc1ccccc1/C=N/NC(=O)c1cc(-c2ccccc2)nc2ccccc12	–	–	–	–	–	–
SMILES	Tn7 DDE FP	GRK2 aptamer HTS	CAL PDZ FP-1	Tn6 DDE FP	ARNT-TACC3 inh	CAL PDZ FP-2
COc1cc(OC)c2c(-c3ccccc3)cc(=O)oc2c1C(CCN1CCN(c2ccccc2)CC1)c1ccc(N(C)C)cc1 (stereo not given)	–	·	–	–	–	–
CC(=O)c1cccc(NC(=O)C2CCCCC2)c1	–	–	–	–	–	–
COc1cc(N)c(C(=O)c2nccc3cc(OC)c(OC)cc23)cc1OC	–	–	–	–	–	–
COc1ccc(S(=O)(=O)N(C)C[C@H]2Oc3ccc(NS(=O)(=O)c4c(C)noc4C)cc3CC(=O)N([C@@H](C)CO)C[C@@H]2C)cc1	·	·	·	·	–	·
Oc1ccc(N=Nc2ccccc2-c2nn[nH]n2)c(O)c1	–	–	–	–	67	–
CC(C)(C)CC(=O)N1CCN(Cc2ccc3c(c2)OCO3)CC1	–	–	–	–	–	37.7
COc1ccc(NC(=O)NC2(C)CCS(=O)(=O)C2)cc1 (stereo not given)	–	·	–	–	–	63
CC(=O)c1ccccc1NC(=O)COC(=O)CN1C(=O)C2CCCCC2C1=O (stereo not given)	–	–	–	–	–	40
Cc1ccc(-c2nnc(SCC(=O)Nc3ccc(Oc4ccccc4)cc3)n2-c2ccc(Cl)cc2)cc1	–	·	·	–	·	·
COc1ccc(/C=N/Nc2nc(C(=O)O)cs2)cc1	–	–	–	–	45.3	–
C/C(=N/NC(=O)Cc1cc(=O)[nH][nH]1)c1ccc([N+](=O)[O-])cc1	–	–	–	–	–	36
Cc1ccc(NC(=O)CCn2c(=O)oc3ccccc32)c(C)c1	–	–	–	–	–	48
CCCC#Cc1cnc2c(c1)C(=O)N([C@@H](C)CO)C[C@H](C)[C@@H](CN(C)C(=O)Nc1cccc(F)c1)O2	·	·	·	·	–	·
Cc1noc(C)c1S(=O)(=O)Nc1ccc2c(c1)C(=O)N([C@H](C)CO)C[C@H](C)[C@@H](CN(C)C)O2	·	·	·	·	–	·
COc1ccc(-n2nc(C(=O)NCC(=O)N3CCN(c4ccccc4F)CC3)c3ccccc3c2=O)cc1	–	–	–	–	·	73
Cc1cc(C)n(Cc2ccccc2Cl)n1	–	–	·	–	–	41
C1CCC(NC2=NCCO2)CC1	–	·	·	–	·	·
CC(C)S(=O)(=O)c1cnc(-c2ccccn2)nc1N	–	–	–	–	74.2	–
CCN(CC)CCC(c1ccc(N(C)C)cc1)c1c(OC)cc(OC)c2c(-c3ccccc3)cc(=O)oc12 (stereo not given)	–	–	–	–	39	–
Fc1ccc(CN2CCN(C(=S)NCCc3ccccc3)CC2)c(Cl)c1	–	–	–	–	–	34.5
C[C@H]1CN([C@@H](C)CO)C(=O)c2cc(C#CCN(C)C)cnc2O[C@H]1CN(C)C	·	·	·	·	–	·
Clc1nssc1=Nc1ccc(Br)cc1	–	·	–	–	–	–
COc1ccc(Cl)cc1S(=O)(=O)N1CCN=C1Cc1ccccc1	–	–	–	–	–	–
CC(=O)Nc1ccc(C(=O)OCC(=O)NC(=O)NC2CCCCC2)cc1	–	–	–	–	–	86.4
COc1ccc(NC(=O)[C@@H]2[C@@H]3C(=O)N(C4CCCCC4)C(=O)[C@@H]3C3c4ccccc4C=CN32)cc1 (stereo not given in full)	–	–	–	–	11.8	–
COc1ccc(NC(=O)CSc2nc3sc(C)cc3c(=O)n2C)cc1	–	–	–	–	–	–
COc1cccc(CC2(CO)CCCN(Cc3ccc(C)s3)C2)c1 (stereo not given)	–	–	–	–	·	–
